MrgX1 antagonist: blocks BAM8-22 activation of human MrgX1 receptor; B-score at 10 µM; actives 1.3% (n = 310,000); Q96LB2; AID 588676; MRGX1-HEK293 calcium flux, Fluo-4, BAM8-22 antagonism; stronger effect = lower value;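 active = calcium-response B-score plate-corrected more than 3 library SD below zero, starting fluorescence within 5 deviations, no agonist response on first addition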;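 note: peak minus trough fluorescence over baseline after final BAM8-22 challenge near maximal dose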
Target sequence (Q96LB2 whole entry, looked up): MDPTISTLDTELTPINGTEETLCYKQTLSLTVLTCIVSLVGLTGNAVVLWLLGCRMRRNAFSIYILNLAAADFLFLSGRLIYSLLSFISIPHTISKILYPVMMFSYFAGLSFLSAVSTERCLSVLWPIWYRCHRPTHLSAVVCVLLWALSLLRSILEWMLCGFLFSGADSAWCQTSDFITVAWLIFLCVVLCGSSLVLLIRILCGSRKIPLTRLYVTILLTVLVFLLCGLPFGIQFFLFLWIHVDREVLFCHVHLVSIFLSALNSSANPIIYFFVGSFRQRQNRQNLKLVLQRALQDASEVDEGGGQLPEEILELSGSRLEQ
MrgX1 agonist: human MrgX1 receptor agonism, primary screen; AID 588627; MrgX1-HEK293 cells, Fluo-4 calcium fluorescence, agonist mode; stronger effect = higher value; actives 0.44% (n = 310,000); B-score at 10 µM;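 active = calcium response B-score plate-corrected fluorescence ratio at least 3 library SD, with starting fluorescence B-score inside 5 SD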
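Material – MrgX1-expressing HEK293 cells · Input – 15,000 cells seeded per well · Dosing – compound as first of three additions · Times – overnight seeding, then 1 h dark dye loading · Measured by – kinetic Fluo-4 NW fluorescence of intracellular calcium · Read-out – B-scored fluorescence response ratio · Benchmarks – positive and negative control wells on each plate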
RGS4 block: human RGS4 inhibition. P49798. B-score at 10 µM. HEK293 M3R/RGS4 inducible, Fluo-4 calcium flux; stronger effect = higher value; triggered by carbachol at its EC20. actives 0.45% (n = 310,000);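 active = B-score, a plate-corrected calcium signal, over three deviations above library mean, with baseline fluorescence within five deviations of library mean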;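 note: RGS4 expression induced by doxycycline in cells with stable M3 receptor; B-score is computed from the integrated fluorescence ratio over baseline after carbachol; higher B-score means a larger calcium signal and so more RGS4 inhibition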
Target sequence (P49798 whole entry, looked up): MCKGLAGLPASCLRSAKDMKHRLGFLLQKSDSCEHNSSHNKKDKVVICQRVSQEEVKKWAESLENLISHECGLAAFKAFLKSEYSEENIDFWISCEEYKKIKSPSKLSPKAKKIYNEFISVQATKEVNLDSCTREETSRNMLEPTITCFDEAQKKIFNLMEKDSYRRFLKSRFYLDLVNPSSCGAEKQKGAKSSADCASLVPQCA
MrgX1 PAM: allosterically activates human MrgX1 receptor signaling; Q96LB2; B-score at 10 µM; MrgX1-HEK293, Fluo-4 calcium flux, FDSS; stronger effect = higher value; actives 0.63% (n = 310,000);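 active = plate-corrected calcium response at least 3 library SD above typical, normal starting fluorescence, not activating the receptor alone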;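 note: compound read alongside a low EC10 to EC30 dose of BAM8-22 agonist; peak minus trough fluorescence over baseline measured at the second addition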
RGS4 pot: RGS4 potentiation or activation. HEK293 M3R/inducible RGS4, carbachol calcium flux Fluo4; stronger effect = lower value. B-score at 10 µM. actives 0.92% (n = 310,000);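 active = B-score of the integrated calcium signal more than 4 SD below the library mean, with starting fluorescence not abnormally high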;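 note: negative B-score means reduced calcium response which marks RGS4 activation or potentiation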
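Test system: HEK293 cells with stable M3R and inducible RGS4; also added: carbachol at ECmax as muscarinic agonist stimulus; schedule: dye loading 30 min 37 °C, buffer rest 30 min RT; technique: kinetic calcium fluorescence imaging with Fluo4-AM dye, 2 µM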
The depositor's hits bear a star; i = inactive; . = no result given. Hits are enriched below; roughly 3.5% of the tested compounds scored in any of these assays.

SMILES	MrgX1 antagonist	MrgX1 agonist	RGS4 block	MrgX1 PAM	RGS4 pot
COc1ccc(/C=N/NC(=O)c2ccc3ccccc3c2)cc1OS(=O)(=O)c1ccc(NC(C)=O)cc1	i	i	i	i	-9.3*
N#C/C(=C\c1ccc(Sc2ccccc2)o1)c1nc2ccccc2[nH]1	i	i	i	7.6*	i
CCC1CCCCN1S(=O)(=O)c1ccc(C(=O)Nc2nnc(-c3cccs3)o2)cc1 (stereo not drawn)	i	65*	.	i	.
COc1cc(/C=C2\CCOC2=O)cc(OC)c1OC	i	i	i	i	i
Cn1c(CS/C(N)=N/N=C/c2ccccc2)c(Br)c(=O)n1-c1ccccc1	i	46*	i	i	i
N#C/C(=C\c1ccccc1[N+](=O)[O-])C(=O)NC1CCCCC1	i	35*	i	i	i
CCC(=O)Nc1cc(C(F)(F)F)ccc1N1CCOCC1	i	i	i	i	i
C#CCN1C(=O)C(O)(CC(=O)/C=C/C=C/c2ccccc2)c2ccccc21 (stereo not drawn)	i	i	i	6.7*	i
O=S(=O)(Cc1ccccc1)Oc1ccccc1	i	i	i	i	i
CC1(C(=O)N(CC(=O)NC2CCCC2)Cc2ccco2)CC(=O)N=C2C=CC=CN21 (stereo not drawn)	i	i	i	i	i
N#C/C(=C\c1ccc(-c2ccc(C(=O)O)cc2)o1)C(=O)Nc1ccc(F)cc1	-4.6*	i	i	i	i
Cc1ccc2c(c1)C(O)(c1c(C)[nH]c3ccccc13)C(=O)N2 (stereo not drawn)	i	i	6.3*	i	i
CN(C(=O)c1cc(-c2ccccc2)on1)C1CCCCC1	i	i	i	i	i
O=C(NC(=S)Nc1ccc(CN2CCCCC2)cc1)c1cccc(OCc2ccccc2)c1	i	i	i	i	-7.5*
CC1=NOC(=O)/C1=C\c1ccc(-c2ccc(Br)cc2)o1	.	.	i	.	i
COCc1cc(Sc2c(Cl)cccc2Cl)nc(-c2ccccc2)n1	i	i	i	9.3*	i
Nc1c(-c2cccc(Cl)c2)cnn1-c1cccc(C(F)(F)F)c1	i	i	i	i	i
COc1ccc(-c2cn(-c3ccc(OC)cc3)c3[n+]2-c2ccccc2CC3)cc1	-7.9*	i	i	i	i
COc1cc(/C=C2/N=C(c3ccccc3)OC2=O)c(F)cc1OCc1ccccc1	-4.9*	i	i	i	i
N#Cc1ccc(NC(=O)CNc2cc(S(=O)(=O)N3CCOCC3)ccc2NCC2CCCO2)cc1 (stereo not drawn)	i	i	i	6.6*	i
CCOC(=O)C1=C(CS(=O)(=O)c2ccccc2)NC(=O)NC1c1ccc(OC)c(OC)c1 (stereo not drawn)	i	i	i	i	i
CN1CCc2c(sc3nc(SCC(=O)NCc4ccco4)n(-c4ccccc4)c(=O)c23)C1	i	i	i	i	i
COc1ccc(C(=O)NN/C(=N/S(=O)(=O)c2ccc(C)cc2)c2ccccc2)cc1	i	i	i	i	i
O=C(N/N=C/c1cc(Cl)cc([N+](=O)[O-])c1O)c1cc(-c2ccccn2)nc2ccccc12	-5.5*	i	i	i	i
CCOc1ccc(OCCNCc2ccc(OC(C)C(=O)N(C)C)c(OCC)c2)cc1 (stereo not drawn)	i	i	i	i	i
SMILES	MrgX1 antagonist	MrgX1 agonist	RGS4 block	MrgX1 PAM	RGS4 pot
COc1ccc(/C=N/NC(=O)c2c(Br)cnn2C)c2ccccc12	i	i	i	i	i
OCCCCNCc1ccc(OCc2ccc(Cl)cc2)cc1	i	i	i	i	-7.3*
CCn1c(=O)c(C(=O)NNC(=O)c2ccccc2)c(O)c2ccccc21	i	30*	i	i	i
COC(=O)c1ccc(C23CC4(C2)[C@H](CN(C)[C@@H]4c2ccccc2)C3c2ccc(Cl)nc2)cc1 (stereo partly drawn)	i	i	i	i	-7.1*
COC(=O)[C@H](CC(C)C)NC(=O)NCCC1=CCCCC1	i	i	i	i	i
Cc1nnsc1S(=O)c1ccc(Br)cc1 (stereo not drawn)	i	i	i	i	i
Cc1ccccc1-c1nc2sc3c(c2c(=O)n1N)CCCC3	i	i	i	18*	i
NS(=O)(=O)c1ccc(NC(=O)COC(=O)CCNC(=O)NC23CC4CC(CC(C4)C2)C3)cc1	i	i	i	i	i
CCCCn1nc(NS(=O)(=O)c2cccc3nonc23)c2cc3cccc(C)c3nc21	i	i	i	7.1*	i
COc1ccc(-n2c(CCc3ccccc3)nnc2SCC(=O)c2ccccc2)cc1	i	i	i	i	i
NC(=O)COc1ccc(/C=N\NC(=O)CC(=O)NCCc2ccccc2)cc1	i	i	i	i	i
COC(=O)C1=C(C)OC(N)=C(C#N)C1c1cc2cc(C)ccc2nc1Cl (stereo not drawn)	i	i	i	i	i
COc1ccc(CCNC(=O)CCc2nnc(Cc3ccc4c(c3)OCO4)o2)c(OC)c1	i	i	i	i	i
Cc1cccc(N(C)c2cc(C)nc3ncnn23)c1	i	i	i	i	i
COc1cc(/C=C2/C(=N)N3C(=NC2=O)SN=C3S(C)(=O)=O)ccc1OS(=O)(=O)c1ccccc1	i	i	i	28*	i
Cc1cc(/C=C\c2ccc3cc(N(C)C)ccc3[n+]2C)c(C)n1-c1ccccc1	-9.7*	i	.	i	.
O=[N+]([O-])c1cccc(S(=O)(=O)N/N=C/c2ccc(O)cc2)c1	i	i	i	6.6*	i
C#CCSc1nnc(-c2ccc(O)cc2)o1	-7.6*	i	i	i	i
O=C(COc1ccccc1)NCC(=O)N/N=C/c1ccc(O)cc1O	i	i	i	i	i
CC/C(=N\N=C1\SC(C)C(=O)N1Cc1ccco1)c1ccccc1 (stereo not drawn)	i	i	i	12*	i
CCCOc1ccc(C(=O)NNC(=S)NC(C)=O)cc1	i	i	i	i	i

Bioassay records: PubChem, Johns Hopkins Ion Channel Center
